Test results as given in ChEMBL document CHEMBL3286169, “Development of inhibitors of heterotrimeric Gαi subunits” (Bioorg Med Chem, 2014).
Active and inactive are the calls of the source. The rule behind the calls is not given here. Peptide text beside a SMILES is read from it.

Legend:
[1] = target: T1, Guanine nucleotide-binding protein G(q) subunit alpha (Homo sapiens) (UniProt P50148); assay: Binding affinity to Galphaq (unknown origin) expressed in baculovirus-infected insect Hi5 cells assessed as inhibition of BODIPY FL GTPgammaS binding by measuring fluorescence reduction at 30 to 300 uM preincubated for 30 mins followed by BODIPY FL GTPgammaS addition measured for 60 mins by real time nucleotide exchange assay relative to vehicle-treated control; details: BTI-TN-5B1-4
T1 sequence (whole entry): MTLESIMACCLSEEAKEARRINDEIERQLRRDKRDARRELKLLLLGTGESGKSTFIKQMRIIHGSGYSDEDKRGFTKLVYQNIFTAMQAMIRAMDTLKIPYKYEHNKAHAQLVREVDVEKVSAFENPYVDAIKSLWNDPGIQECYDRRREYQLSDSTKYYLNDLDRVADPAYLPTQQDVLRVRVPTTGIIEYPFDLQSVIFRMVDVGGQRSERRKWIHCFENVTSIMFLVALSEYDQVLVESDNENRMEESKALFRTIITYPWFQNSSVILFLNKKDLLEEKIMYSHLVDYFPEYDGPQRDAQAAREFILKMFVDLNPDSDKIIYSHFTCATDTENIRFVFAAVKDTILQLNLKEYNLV
Outline: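 Gαq was partially purified from baculovirus-infected Hi5 insect cells (5 × MOI, 48 h). 600 nM protein was preincubated 30 min with compound (DMSO ≤1% v/v final) in 10 mM HEPES, 100 mM NaCl, 5 mM MgCl2, 0.1 mM EDTA, pH 7.4. Exchange was started with 250 nM BODIPY FL GTPγS. Endpoint at 60 min vs vehicle; triplicates, three experiments.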

HEK293 = assay: Cytotoxicity against HEK293 GloSensor cells transfected with Galphai1 coupled with alpha-2 adrenoceptor assessed as effect on cell viability at 10 uM; format: cell-based; details: human, hek293, 10 µM
[2] = target: Guanine nucleotide-binding protein G(i) subunit alpha-1 (Homo sapiens) (UniProt P63096); assay: Binding affinity to human Galphai1 expressed in Escherichia coli BL21 assessed as inhibition of [35S]GTPgammaS binding preincubated for 20 mins followed by [35S]GTPgammaS addition measured for 30 mins by liquid scintillation counting analysis; format: functional
Sequence of Guanine nucleotide-binding protein G(i) subunit alpha-1 (Homo sapiens) (P63096 whole entry): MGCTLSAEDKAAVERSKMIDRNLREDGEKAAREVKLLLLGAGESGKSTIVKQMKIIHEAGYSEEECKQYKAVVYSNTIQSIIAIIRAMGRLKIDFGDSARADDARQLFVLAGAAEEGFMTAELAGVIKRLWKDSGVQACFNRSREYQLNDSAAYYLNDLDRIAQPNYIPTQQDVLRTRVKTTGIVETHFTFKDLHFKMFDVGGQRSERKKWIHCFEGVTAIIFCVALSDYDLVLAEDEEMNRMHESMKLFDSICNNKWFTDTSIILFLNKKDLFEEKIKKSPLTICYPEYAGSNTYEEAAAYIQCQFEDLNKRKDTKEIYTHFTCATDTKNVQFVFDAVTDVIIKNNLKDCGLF
Outline: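 Human Gαi1 was expressed from pPAL7 (Profinity eXact construct) in E. coli BL21 and affinity purified. 100 nM Gαi1 was preincubated 20 min at 24 °C with peptide, then 0.5 μM [35S]GTPγS was added for 30 min at 24 °C, in duplicate. Filtration on nitrocellulose was followed by washes in cold Tris/MgCl2/EDTA buffer pH 7.4 and scintillation counting. Nonspecific binding was taken with 100 μM GTPγS; results are percent of specific binding without peptide.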

inhibition [1] [%]	inhibition [2]	Compound	Activity (HEK293)
< 10		C/C(=N\c1ccc(O)cc1)c1sc2ccccc2c1O	
27		Cc1nc(NC(=O)NCCC2=CSC3=NCCCN23)nn1C	
40		CC(=O)C1=C(C)NC(C(C#N)C#N)=C(C#N)[C@H]1c1ccccc1	
25		Cc1cccc(N[C@@]2(C(F)(F)F)NC(c3ccccc3)=NC2=O)n1	
< 10		CC1=CC(C)(C)NC(Nc2nc(-c3ccccc3)c3ccccc3n2)=N1	Toxic
35		CC(=O)/C(=C(\C)O)[C@@H]1c2ccccc2O[C@H](C(F)(F)F)[C@@H]1[N+](=O)[O-]	
	Active	CSCC[C@H](NC(=O)[C@H](CCCNC(=N)N)NC(=O)[C@H](CCCCN)NC(=O)[C@H](CO)NC(=O)[C@H](CCC(N)=O)NC(=O)[C@H](CO)NC(=O)[C@H](CCCCN)NC(=O)[C@H](C)NC(=O)[C@H](CC(C)C)NC(=O)[C@H](CC(C)C)NC(=O)[C@H](CC(=O)O)NC(=O)[C@H](Cc1ccccc1)NC(=O)[C@H](Cc1ccccc1)NC(=O)[C@H](CC(=O)O)NC(=O)[C@H](CCC(=O)O)NC(=O)[C@H](CCC(=O)O)NC(=O)CNC(=O)[C@H](CCSC)NC(=O)[C@@H](N)[C@@H](C)O)C(=O)N[C@@H](CC(=O)O)C(=O)N[C@@H](CC(=O)O)C(=O)N[C@@H](CCC(N)=O)C(=O)N[C@@H](CCCNC(=N)N)C(=O)N[C@H](C(=O)N[C@@H](CC(=O)O)C(=O)N[C@@H](CC(C)C)C(=O)N[C@@H](C)C(=O)N[C@@H](CCCCN)C(N)=O)C(C)C (H-TMGEEDFFDLLAKSQSKRMDDQRVDLAK-NH2)	
< 10		C1=C(/N=C/c2ccccc2)[N+](Cc2ccccc2)=CCO1	
< 10		CCC[C@H]1C[C@](C)(C(=O)CNc2ccccn2)OC1=O	
32		O=[N+]([O-])[C-](/C=N/C1CCCCC1)/C=N/C1CCCCC1	Non-toxic
< 10		SC1=C2CCCCC2=[N+](C[C@@H]2CCCO2)[C@@H](c2ccccc2)N1	

Compound	inhibition [1] [%]	inhibition [2]	Activity (HEK293)
CCc1ccc2c(C)nc(NC3=NC(C)(C)CC(C)=N3)nc2c1	50		Non-toxic
